According to publication PMC7452071 (Acta Pharmaceutica Sinica. B, 2019):
Like-named read-outs stand apart in the source and are kept apart here.

Tests used:
[1] = molecular target: TOP1 (Bos taurus, UniProt F1MN93); assay: TOP1-mediated pBR322 DNA relaxation assay; format: biochemical; details: 100 μmol/L
[2] = test system: γH2AX in HCT116 cells; assay: Western blot for γH2AX; format: cell-based, human; details: 0.5 and 5 μmol/L, 24 h
Method in brief: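 HCT116 seeded at 35 × 10^4 cells/well, treated 24 h with test compound or vehicle. Cells washed in cold PBS, lysed 30 min on ice in RIPA with protease and phosphatase inhibitors, protein quantified by BCA. 30 μg resolved by SDS-PAGE, transferred to PVDF, blocked 2 h in 5% BSA, primary antibody overnight at 4 °C, secondary 1.5 h, infrared imaging.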

[3] = molecular target: human recombinant HDAC1 enzyme (Homo sapiens, UniProt Q13547); assay: HDACs activity assay, HDAC1; format: biochemical
human recombinant HDAC1 enzyme, sequence (Q13547 whole entry): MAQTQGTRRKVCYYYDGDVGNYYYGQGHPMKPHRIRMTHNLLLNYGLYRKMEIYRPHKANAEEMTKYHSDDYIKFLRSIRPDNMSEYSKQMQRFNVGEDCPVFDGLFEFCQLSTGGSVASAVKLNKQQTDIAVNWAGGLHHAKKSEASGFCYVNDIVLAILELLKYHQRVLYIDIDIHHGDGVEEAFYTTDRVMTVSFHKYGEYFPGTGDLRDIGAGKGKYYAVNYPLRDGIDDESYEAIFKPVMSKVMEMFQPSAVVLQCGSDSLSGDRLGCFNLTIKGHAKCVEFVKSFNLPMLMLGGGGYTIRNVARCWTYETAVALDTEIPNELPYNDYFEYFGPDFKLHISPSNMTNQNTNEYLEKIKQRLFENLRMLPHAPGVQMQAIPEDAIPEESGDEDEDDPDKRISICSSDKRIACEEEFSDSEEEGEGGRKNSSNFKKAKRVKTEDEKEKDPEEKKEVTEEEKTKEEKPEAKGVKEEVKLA

[4] = test system: HCT116 (colon cancer); assay: In vitro cell viability assay; format: cell-based; details: Homo sapiens, HCT-116, 48 h, read-out: IC50 HCT116
[5] = test system: MCF-7 (breast cancer); assay: In vitro cell viability assay; format: cell-based; details: Homo sapiens, MCF7, 48 h, read-out: IC50 MCF-7
[6] = test system: A549 (lung cancer); assay: In vitro cell viability assay; format: cell-based; details: Homo sapiens, A549, 48 h, read-out: IC50 A549
[7] = test system: HCT116, MCF-7 and A549 cell lines; assay: In vitro cell viability assay; format: cell-based; details: Homo sapiens, read-out: IC50 range against the three tested cell lines
Method in brief: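 Cells were grown in 10% FBS at 37 °C, 5% CO2, seeded in DMEM and held 24 h to 60%–70% confluency. They were then exposed to graded test compound concentrations or vehicle for 48 h. 10% CCK8 was added for 1–4 h at 37 °C and absorbance read at 450. IC50 was computed by the Logit method; three experiments.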

[8] = molecular target: TOP2α (Homo sapiens, UniProt P11388); assay: TOP2-mediated pBR322 DNA relaxation assay; format: biochemical
TOP2α, sequence (P11388 whole entry): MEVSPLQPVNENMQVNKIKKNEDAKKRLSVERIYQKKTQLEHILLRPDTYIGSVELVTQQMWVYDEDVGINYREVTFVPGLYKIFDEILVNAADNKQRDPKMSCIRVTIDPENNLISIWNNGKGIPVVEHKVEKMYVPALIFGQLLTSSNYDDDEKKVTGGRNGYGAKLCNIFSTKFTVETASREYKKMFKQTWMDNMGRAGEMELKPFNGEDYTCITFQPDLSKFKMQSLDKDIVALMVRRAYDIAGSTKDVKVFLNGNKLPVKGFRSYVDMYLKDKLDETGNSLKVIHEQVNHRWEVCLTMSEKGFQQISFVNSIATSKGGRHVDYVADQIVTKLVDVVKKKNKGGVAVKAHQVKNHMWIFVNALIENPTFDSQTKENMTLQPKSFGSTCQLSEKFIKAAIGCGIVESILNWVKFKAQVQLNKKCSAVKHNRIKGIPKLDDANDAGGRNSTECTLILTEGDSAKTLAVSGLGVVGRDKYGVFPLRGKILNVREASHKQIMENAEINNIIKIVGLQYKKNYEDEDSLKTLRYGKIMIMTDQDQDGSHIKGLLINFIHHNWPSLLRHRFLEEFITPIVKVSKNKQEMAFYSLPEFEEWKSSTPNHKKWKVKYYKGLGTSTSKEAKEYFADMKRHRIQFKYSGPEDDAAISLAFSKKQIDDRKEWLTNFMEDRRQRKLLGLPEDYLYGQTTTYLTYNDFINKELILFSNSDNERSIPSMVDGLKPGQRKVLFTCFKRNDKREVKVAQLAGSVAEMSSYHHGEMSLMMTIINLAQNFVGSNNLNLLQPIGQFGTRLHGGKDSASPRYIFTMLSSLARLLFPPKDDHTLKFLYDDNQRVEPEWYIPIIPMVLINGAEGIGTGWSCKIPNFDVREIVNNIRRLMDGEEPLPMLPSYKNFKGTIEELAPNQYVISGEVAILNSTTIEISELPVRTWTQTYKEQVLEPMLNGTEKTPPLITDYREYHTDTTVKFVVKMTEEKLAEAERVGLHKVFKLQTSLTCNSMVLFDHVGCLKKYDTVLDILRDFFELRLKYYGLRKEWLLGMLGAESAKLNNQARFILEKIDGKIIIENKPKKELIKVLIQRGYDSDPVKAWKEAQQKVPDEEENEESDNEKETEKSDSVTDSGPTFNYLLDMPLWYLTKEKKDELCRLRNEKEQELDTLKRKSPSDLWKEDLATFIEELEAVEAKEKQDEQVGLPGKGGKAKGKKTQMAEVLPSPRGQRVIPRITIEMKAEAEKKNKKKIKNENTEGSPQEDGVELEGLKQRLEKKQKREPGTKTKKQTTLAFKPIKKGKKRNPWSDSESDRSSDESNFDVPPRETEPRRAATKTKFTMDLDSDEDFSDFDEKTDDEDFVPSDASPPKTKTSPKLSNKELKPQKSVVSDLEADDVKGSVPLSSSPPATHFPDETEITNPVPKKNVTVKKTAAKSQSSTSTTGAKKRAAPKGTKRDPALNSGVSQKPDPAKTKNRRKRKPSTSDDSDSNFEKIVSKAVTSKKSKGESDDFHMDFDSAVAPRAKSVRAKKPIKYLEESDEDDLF

[9] = test system: hematological cell lines (HL60, K562 and HEL); assay: Antiproliferative activity, hematological cell lines together; format: cell-based; details: read-out: IC50 range toward hematological cell lines
[10] = In vitro metabolic stability in mice liver microsomes; format: in vitro ADME
[11] = test system: HCT116 xenograft; assay: In vivo tumor growth inhibition assay against HCT116 xenograft; details: bid
[12] = test system: HUVEC; assay: Cytotoxicity against human normal cell line HUVEC; format: cell-based; details: read-out: IC50 HUVEC
[13] = molecular target: HDAC2 (Homo sapiens, UniProt Q92769); assay: HDACs activity assay, HDAC2; format: biochemical
HDAC2, sequence (Q92769 whole entry, canonical isoform): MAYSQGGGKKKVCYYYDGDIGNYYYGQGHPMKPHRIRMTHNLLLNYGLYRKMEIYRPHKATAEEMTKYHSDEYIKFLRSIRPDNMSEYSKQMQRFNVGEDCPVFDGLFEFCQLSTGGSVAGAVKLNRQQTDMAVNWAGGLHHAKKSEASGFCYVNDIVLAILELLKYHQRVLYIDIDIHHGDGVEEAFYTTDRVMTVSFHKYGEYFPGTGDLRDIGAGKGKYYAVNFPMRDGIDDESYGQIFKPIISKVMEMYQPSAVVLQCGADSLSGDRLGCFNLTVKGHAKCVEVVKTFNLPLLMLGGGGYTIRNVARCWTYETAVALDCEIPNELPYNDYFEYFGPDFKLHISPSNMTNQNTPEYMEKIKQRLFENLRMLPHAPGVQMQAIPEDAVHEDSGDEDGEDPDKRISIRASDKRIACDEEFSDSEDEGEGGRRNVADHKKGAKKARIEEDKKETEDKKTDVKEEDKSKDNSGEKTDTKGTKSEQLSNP
Method in brief: (§1)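 Enzyme reactions run 30 min at 37 °C in 25 mmol/L Tris pH 8.0, 137 mmol/L NaCl, 2.7 mmol/L KCl, 1 mmol/L MgCl2, 0.1 mg/mL BSA with the HDAC isoform and its substrate. Test compound diluted in 10% DMSO, final DMSO 1%. Fluorescent product read at excitation 350–360, emission 450–460. IC50 from normalized nonlinear dose-response fit. At least three independent runs; mean ± SD (n = 3).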

[14] = molecular target: HDAC3 (Homo sapiens, UniProt O15379); assay: HDACs activity assay, HDAC3; format: biochemical
HDAC3, sequence (O15379 whole entry): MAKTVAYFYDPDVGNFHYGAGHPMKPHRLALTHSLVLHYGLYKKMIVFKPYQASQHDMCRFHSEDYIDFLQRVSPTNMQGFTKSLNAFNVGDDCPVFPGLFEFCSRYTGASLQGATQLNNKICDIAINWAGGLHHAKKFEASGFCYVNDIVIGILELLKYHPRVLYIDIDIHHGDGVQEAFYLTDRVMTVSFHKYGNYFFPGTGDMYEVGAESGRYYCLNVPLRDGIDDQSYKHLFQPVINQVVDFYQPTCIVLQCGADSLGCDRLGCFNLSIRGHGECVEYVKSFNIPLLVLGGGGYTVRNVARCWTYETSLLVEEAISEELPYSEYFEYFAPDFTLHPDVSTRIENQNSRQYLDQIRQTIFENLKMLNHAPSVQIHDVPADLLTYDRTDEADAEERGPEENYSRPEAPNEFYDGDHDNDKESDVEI
HDAC3, sequence (Q9Y618 395-489 partner limits assumed): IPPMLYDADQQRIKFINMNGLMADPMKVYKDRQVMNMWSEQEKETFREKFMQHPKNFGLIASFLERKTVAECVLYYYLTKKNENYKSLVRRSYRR
Method in brief: as §1

[15] = molecular target: HDAC4 (Homo sapiens, UniProt P56524); assay: HDACs activity assay, HDAC4; format: biochemical
Method in brief: as §1

[16] = molecular target: HDAC6 (Homo sapiens, UniProt Q9UBN7); assay: HDACs activity assay, HDAC6; format: biochemical
HDAC6, sequence (Q9UBN7 whole entry): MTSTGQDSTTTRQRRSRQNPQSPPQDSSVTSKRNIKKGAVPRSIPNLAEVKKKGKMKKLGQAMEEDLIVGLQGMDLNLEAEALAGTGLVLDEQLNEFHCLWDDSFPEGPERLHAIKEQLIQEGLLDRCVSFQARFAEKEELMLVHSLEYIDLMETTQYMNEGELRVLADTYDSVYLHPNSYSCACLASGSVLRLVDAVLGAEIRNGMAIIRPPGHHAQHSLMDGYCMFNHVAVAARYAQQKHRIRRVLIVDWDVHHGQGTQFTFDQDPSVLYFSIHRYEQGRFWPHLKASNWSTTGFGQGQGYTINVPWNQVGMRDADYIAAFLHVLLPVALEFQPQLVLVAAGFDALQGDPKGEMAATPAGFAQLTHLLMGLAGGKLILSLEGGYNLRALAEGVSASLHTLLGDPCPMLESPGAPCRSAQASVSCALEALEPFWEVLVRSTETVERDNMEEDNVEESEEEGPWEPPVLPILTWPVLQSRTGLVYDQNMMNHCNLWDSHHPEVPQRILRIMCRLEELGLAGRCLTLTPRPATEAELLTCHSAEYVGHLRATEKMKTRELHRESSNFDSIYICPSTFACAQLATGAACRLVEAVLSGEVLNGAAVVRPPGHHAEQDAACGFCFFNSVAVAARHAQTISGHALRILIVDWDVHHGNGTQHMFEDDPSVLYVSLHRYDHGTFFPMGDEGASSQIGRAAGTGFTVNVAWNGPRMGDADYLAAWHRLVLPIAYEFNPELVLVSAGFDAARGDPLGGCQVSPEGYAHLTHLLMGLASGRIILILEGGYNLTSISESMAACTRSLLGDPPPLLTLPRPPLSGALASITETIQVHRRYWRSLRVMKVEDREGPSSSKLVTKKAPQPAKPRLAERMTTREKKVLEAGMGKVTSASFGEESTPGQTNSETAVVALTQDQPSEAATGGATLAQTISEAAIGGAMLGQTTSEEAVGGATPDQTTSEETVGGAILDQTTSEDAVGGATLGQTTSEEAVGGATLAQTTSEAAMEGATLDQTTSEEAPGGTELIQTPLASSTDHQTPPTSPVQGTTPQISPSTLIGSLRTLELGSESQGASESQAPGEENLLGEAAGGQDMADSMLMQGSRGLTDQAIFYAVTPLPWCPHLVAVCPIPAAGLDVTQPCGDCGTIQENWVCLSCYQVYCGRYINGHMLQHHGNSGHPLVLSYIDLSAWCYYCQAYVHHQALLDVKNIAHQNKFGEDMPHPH
Method in brief: as §1

[17] = molecular target: HDAC8 (Homo sapiens, UniProt Q9BY41); assay: HDACs activity assay, HDAC8; format: biochemical
HDAC8, sequence (Q9BY41 whole entry): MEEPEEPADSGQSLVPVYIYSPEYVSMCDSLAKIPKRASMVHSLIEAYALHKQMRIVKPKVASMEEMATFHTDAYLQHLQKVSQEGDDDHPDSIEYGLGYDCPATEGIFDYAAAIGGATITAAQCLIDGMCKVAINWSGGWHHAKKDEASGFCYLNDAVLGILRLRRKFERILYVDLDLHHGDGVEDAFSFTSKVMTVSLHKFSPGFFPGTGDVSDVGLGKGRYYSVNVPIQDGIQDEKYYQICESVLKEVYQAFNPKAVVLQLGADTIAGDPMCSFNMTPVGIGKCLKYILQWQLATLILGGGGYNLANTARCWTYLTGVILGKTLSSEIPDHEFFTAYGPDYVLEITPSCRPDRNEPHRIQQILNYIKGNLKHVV
Method in brief: as §1

[18] = molecular target: HDAC10 (Homo sapiens, UniProt Q969S8); assay: HDACs activity assay, HDAC10; format: biochemical
Method in brief: as §1

[19] = molecular target: HDAC11 (Homo sapiens, UniProt Q96DB2); assay: HDACs activity assay, HDAC11; format: biochemical
HDAC11, sequence (Q96DB2 whole entry): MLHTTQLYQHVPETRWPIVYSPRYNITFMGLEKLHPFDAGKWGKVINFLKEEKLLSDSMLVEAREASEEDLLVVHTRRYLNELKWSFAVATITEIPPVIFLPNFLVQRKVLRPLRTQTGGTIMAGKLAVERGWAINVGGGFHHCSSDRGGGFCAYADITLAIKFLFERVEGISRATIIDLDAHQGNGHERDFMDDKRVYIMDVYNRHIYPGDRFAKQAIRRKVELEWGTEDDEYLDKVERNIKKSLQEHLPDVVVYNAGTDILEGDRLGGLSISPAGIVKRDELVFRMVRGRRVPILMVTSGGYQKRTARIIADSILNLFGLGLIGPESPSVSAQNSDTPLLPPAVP
Method in brief: as §1

[20] = test system: Acetyl-H3 and Acetyl-H4 in HCT116 cells; assay: Western blot for acetylated histones H3 and H4; format: cell-based, human; details: 0.5 and 5 μmol/L, 24 h
Method in brief: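 HCT116 cells (35 × 10^4/well) were exposed 24 h to test compound or DMSO vehicle, washed with cold PBS and lysed 30 min on ice in RIPA with protease/phosphatase inhibitors. BCA-quantified protein (30 μg) was run on SDS-PAGE and transferred to PVDF. Membranes were blocked 2 h in 5% BSA, probed overnight at 4 °C with anti-histone H3 and H4 antibodies, then secondary 1.5 h. Infrared imaging.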

[21] = test system: HCT116 cells; assay: Flow cytometry assay of cell apoptosis; format: cell-based, human; details: 48 h
[22] = test system: HCT116 cells; assay: Flow cytometry analysis of cell cycle; format: cell-based, human; details: 48 h
[23] = Pharmacokinetic study in SD rats; format: in vivo; details: male, Sprague-Dawley, rat, plasma, 20 mg/kg
[24] = female, ICR, mouse, liver microsomes, pH 7.4
[25] = 20 mg/kg, i.p., 14 consecutive days
[26] = 150 mg/kg, p.o., 21 days (dose of the combination not given)

With CC[C@@]1(O)C(=O)OCc2c1cc1n(c2=O)Cc2cc3ccccc3nc2-1 [CPT, Camptothecin] the “TOP1 relaxation activity (supercoiled DNA band)” value [1] was “obviously supercoiled DNA accumulation”.

In the case of O=C(CCCCCCC(=O)Nc1ccccc1)NO [Compound 1, vorinostat], the “Expression of γH2AX” value [2] is reported as “no increase”.

For CN1c2ccccc2C(=O)N2[C@H](C(=O)NCCCCCCC(=O)NO)Cc3c([nH]c4ccccc34)[C@@H]12 [Compound 20a, (7S,13bS)-N-(7-(Hydroxyamino)-7-oxoheptyl)-14-methyl-5-oxo-5,7,8,13,13b,14-hexahydroindolo[2′,3′:3,4]pyrido[2,1-b]quinazoline-7-carboxamide], the IC50 [3] was 0.027 ± 0.0023 µM, the IC50 [4] was 7.2 ± 0.52 µM and the IC50 [5] was 15 ± 2.5 µM. The IC50 [6] was 27 ± 2.1 µM, the IC50 [7] was 7.2 to 27 µM and the “TOP2 inhibitory activity (relaxation assay)” value (“TOP2 inhibitory activity” below) ([8]; 100 μmol/L) was “inactive”.

For CN1c2ccccc2C(=O)N2[C@H](C(=O)Nc3ccc(/C=C/C(=O)NO)cc3)Cc3c([nH]c4ccccc34)[C@@H]12 [Compound 25a, (7S,13bS)-N-(4-((E)-3-(Hydroxyamino)-3-oxoprop-1-en-1-yl)phenyl)-14-methyl-5-oxo-5,7,8,13,13b,14-hexahydroindolo[2′,3′:3,4]pyrido[2,1-b]quinazoline-7-carboxamide], the IC50 [3] was 0.089 ± 0.0062 µM, the IC50 [4] was 0.63 ± 0.52 µM and the IC50 [5] was 3 ± 0.25 µM. The IC50 [6] was 10 ± 1.2 µM, the “TOP2 inhibitory activity” value ([8]; 50 μmol/L) was “remarkable TOP2 inhibitory activities” and the “TOP2 inhibitory activity” value ([8]; 100 μmol/L) was “remarkable TOP2 inhibitory activities”. For the same compound, the IC50 [9] was 0.34 to 1 µM, the half-life at 1 μmol/L [10, 24] was 9.86 min and the “Tumor growth inhibition (TGI)” value [11, 25] was 2.2%.

In the case of CN1c2ccccc2C(=O)N2[C@H](C(=O)Nc3ccc(C(=O)Nc4ccccc4N)cc3)Cc3c([nH]c4ccccc34)[C@@H]12 [Compound 30a, (7S,13bS)-N-(4-((2-Aminophenyl)carbamoyl)phenyl)-14-methyl-5-oxo-5,7,8,13,13b,14-hexahydroindolo[2′,3′:3,4]pyrido[2,1-b]quinazoline-7-carboxamide], the IC50 ([3]; read-out: IC50 HDAC1, Table 3, Table S1 and text) is reported as 0.16 ± 0.015 µM, the IC50 [4] is reported as 1.6 ± 0.15 µM and the IC50 [5] is reported as 18 ± 2 µM. The IC50 [6] was 7.8 ± 0.65 µM, the “TOP2 inhibitory activity” value ([8]; 50 μmol/L) was “remarkable TOP2 inhibitory activities” and the “TOP2 inhibitory activity” value ([8]; 100 μmol/L) was “remarkable TOP2 inhibitory activities”. It also gave an IC50 [12] of 48 µM, an IC50 [9] of 0.56 to 1.9 µM and a half-life at 1 μmol/L [10, 24] of 35 min. The microsomal CLint at 1 μmol/L [10, 24] was 39.1 µL/min/mg, the “Microsomal t1/2 relative to compound 25a” value ([10]; mice liver microsomes) was roughly 3 fold and the IC50 [13] was 10 ± 1.4 µM. For the same compound, the IC50 [14] was 27 ± 4.8 µM, the IC50 [15] was greater than 100 µM and the IC50 [16] was greater than 100 µM. The IC50 [17] was greater than 100 µM, the IC50 [18] was 5.5 ± 1.5 µM and the IC50 [19] was greater than 100 µM. For the same compound, the “Acetylation of histone 3 and 4 (Acetyl-H3 and Acetyl-H4)” value [20] was “hyperacetylation effect of histone 3 and 4 (Acetyl-H3 and Acetyl-H4) in a dose-dependent manner”, the “Expression of γH2AX” value [2] was “increased the expression of γH2AX” and the “Percentage of apoptotic cells” value ([21]; HCT116, 0.5 μmol/L) was 27.6%. The “Percentage of apoptotic cells” value ([21]; HCT116, 1 μmol/L) was 37.1%, the “Percentage of apoptotic cells” value ([21]; HCT116, 5 μmol/L) was 88.8% and the “Ratio of cells at the G2/M phase” value ([22]; HCT116, 0.5 μmol/L) was 32.9%. For the same compound, the “Ratio of cells at the G2/M phase” value ([22]; HCT116, 1 μmol/L) was 36.4%, the “Ratio of cells at the G2/M phase” value ([22]; HCT116, 2 μmol/L) was 38.8% and the AUC(0-t) ([23]; ip) was 86900 ng·h/mL. The half-life ([23]; ip) was greater than 1440 min, the AUC(0-t) ([23]; po) was 485 ng·h/mL and the half-life ([23]; po) was 242 min. For the same compound, the “Tumor growth inhibition (TGI)” value [11, 25] was 63.6%, the “Tumor growth inhibition (TGI)” value ([11]; 100 mg/kg, p.o., 21 days) was 65.42% and the “Tumor growth inhibition (TGI)” value [11, 26] was 75.2%. For the same compound, the “Body weight during the test” value ([11]; p.o., 100 or 150 mg/kg, 21 days) was “no significant difference”.

With “Evodiamine [Compound 6, reference compound]” the “Expression of γH2AX” value [2] was “no increase” and the “Tumor growth inhibition (TGI)” value [11, 26] was 45.53%.
